{"source": "ChEMBL document CHEMBL1144979", "about": "“Combinatorial modification of natural products: synthesis and in vitro analysis of derivatives of thiazole peptide antibiotic GE2270 A: A-ring modifications” (Bioorg Med Chem Lett, 2003)", "key": {"[1]": {"test_system": "Enterococcus faecium", "test": "In vitro antibacterial activity against Vancomycin-susceptible Enterococcus faecium BM4147.1", "assay_type": "functional", "summary_of_the_method": "(§1)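 MICs by NCCLS broth dilution guidelines, modified by adding 0.02% bovine serum albumin to the growth medium; purified, resynthesized compounds tested against the expanded bacterial panel.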"}, "[2]": {"test_system": "Enterococcus faecalis", "test": "In vitro antibacterial activity against Vancomycin-resistant Enterococcus faecalis ATCC 51299", "assay_type": "functional"}, "[3]": {"test_system": "Escherichia coli", "test": "In vitro antibacterial activity against Escherichia coli (A G100B)", "assay_type": "functional", "summary_of_the_method": "as §1"}, "[4]": {"test_system": "Haemophilus influenzae", "test": "In vitro antibacterial activity against Haemophilus influenzae (ATTC31517)", "assay_type": "functional", "summary_of_the_method": "as §1"}, "[5]": {"test_system": "Staphylococcus epidermidis", "test": "In vitro antibacterial activity against Staphylococcus epidermidis (ATCC 12228)", "assay_type": "functional", "summary_of_the_method": "as §1"}, "[6]": {"test_system": "Staphylococcus aureus", "test": "In vitro antibacterial activity against methicillin sensitive Staphylococcus aureus ATCC 25923", "assay_type": "functional", "summary_of_the_method": "as §1"}, "[7]": {"test_system": "Streptococcus pneumoniae", "test": "In vitro antibacterial activity against Streptococcus pneumoniae (ATTC49619)", "assay_type": "functional", "summary_of_the_method": "as §1"}, "[8]": {"test_system": "Streptococcus pyogenes", "test": "In vitro antibacterial activity against Streptococcus pyogenes (ATTC19615)", "assay_type": "functional", "summary_of_the_method": "as §1"}, "[9]": {"test_system": "Staphylococcus aureus", "test": "In vitro antibacterial activity against methicillin resistant Staphylococcus aureus (MRSA) ATCC 33591", "assay_type": "functional"}, "[10]": {"test_system": "Haemophilus influenzae", "test": "In vitro antibacterial activity against Haemophilus influenzae (acr, LS-2)", "assay_type": "functional", "summary_of_the_method": "as §1"}, "[11]": {"test": "Inhibitory activity against elongation factor Tu (EF-Tu)", "assay_type": "functional, Bacteria"}, "[12]": {"test_system": "Enterococcus faecalis", "test": "In vitro antibacterial activity against Vancomycin-resistant Enterococcus faecalis (ATTC51299)"}}}
{"smiles": "CNC(=O)C[C@@H]1NC(=O)c2csc(n2)-c2ccc(-c3nc(COC(=O)N[C@@H](C)C(=O)O)cs3)nc2-c2csc(n2)-c2csc(n2)C(C(O)c2ccccc2)NC(=O)CNC(=O)c2nc(sc2COC)[C@H](C(C)C)NC(=O)c2nc1sc2C", "note": "(stereo partly specified)", "values": [{"measurement": "MIC", "setting": "[1]", "result": 0.25, "unit": "µg/mL"}, {"measurement": "MIC", "setting": "[2]", "result": 0.5, "unit": "µg/mL"}, {"measurement": "MIC", "setting": "[3]", "result": "> 16", "unit": "µg/mL"}, {"measurement": "MIC", "setting": "[4]", "result": 16, "unit": "µg/mL"}, {"measurement": "MIC", "setting": "[5]", "result": 2, "unit": "µg/mL"}, {"measurement": "MIC", "setting": "[6]", "result": 1, "unit": "µg/mL"}, {"measurement": "MIC", "setting": "[7]", "result": 4, "unit": "µg/mL"}, {"measurement": "MIC", "setting": "[8]", "result": 8, "unit": "µg/mL"}, {"measurement": "MIC", "setting": "[9]", "result": 0.5, "unit": "µg/mL"}, {"measurement": "MIC", "setting": "[10]", "result": 1, "unit": "µg/mL"}]}
{"smiles": "CNC(=O)C[C@@H]1NC(=O)c2csc(n2)-c2ccc(-c3nc(C(=O)N(C)CCCC(=O)O)cs3)nc2-c2csc(n2)-c2csc(n2)C(C(O)c2ccccc2)NC(=O)CNC(=O)c2nc(sc2COC)[C@H](C(C)C)NC(=O)c2nc1sc2C", "note": "(stereo partly specified)", "values": [{"measurement": "MIC", "setting": "[1]", "result": 0.125, "unit": "µg/mL"}, {"measurement": "MIC", "setting": "[2]", "result": 0.25, "unit": "µg/mL"}, {"measurement": "MIC", "setting": "[3]", "result": "> 16", "unit": "µg/mL"}, {"measurement": "MIC", "setting": "[4]", "result": 2, "unit": "µg/mL"}, {"measurement": "MIC", "setting": "[5]", "result": 1, "unit": "µg/mL"}, {"measurement": "MIC", "setting": "[6]", "result": 0.5, "unit": "µg/mL"}, {"measurement": "MIC", "setting": "[7]", "result": 2, "unit": "µg/mL"}, {"measurement": "MIC", "setting": "[8]", "result": 4, "unit": "µg/mL"}, {"measurement": "MIC", "setting": "[9]", "result": 0.25, "unit": "µg/mL"}, {"measurement": "MIC", "setting": "[10]", "result": 1, "unit": "µg/mL"}]}
{"smiles": "CNC(=O)C[C@@H]1NC(=O)c2csc(n2)-c2ccc(-c3nc(COC(=O)N(C)CCCC(=O)O)cs3)nc2-c2csc(n2)-c2csc(n2)C(C(O)c2ccccc2)NC(=O)CNC(=O)c2nc(sc2COC)[C@H](C(C)C)NC(=O)c2nc1sc2C", "note": "(stereo partly specified)", "values": [{"measurement": "MIC", "setting": "[1]", "result": 0.5, "unit": "µg/mL"}, {"measurement": "MIC", "setting": "[2]", "result": 0.5, "unit": "µg/mL"}, {"measurement": "MIC", "setting": "[3]", "result": "> 16", "unit": "µg/mL"}, {"measurement": "MIC", "setting": "[4]", "result": 8, "unit": "µg/mL"}, {"measurement": "MIC", "setting": "[5]", "result": 0.5, "unit": "µg/mL"}, {"measurement": "MIC", "setting": "[6]", "result": 0.5, "unit": "µg/mL"}, {"measurement": "MIC", "setting": "[7]", "result": "> 16", "unit": "µg/mL"}, {"measurement": "MIC", "setting": "[8]", "result": "> 16", "unit": "µg/mL"}, {"measurement": "MIC", "setting": "[9]", "result": 0.25, "unit": "µg/mL"}, {"measurement": "MIC", "setting": "[10]", "result": 2, "unit": "µg/mL"}]}
{"smiles": "CNC(=O)C[C@@H]1NC(=O)c2csc(n2)-c2ccc(-c3nc(C(=O)NCC(O)CC(=O)O)cs3)nc2-c2csc(n2)-c2csc(n2)C(C(O)c2ccccc2)NC(=O)CNC(=O)c2nc(sc2COC)[C@H](C(C)C)NC(=O)c2nc1sc2C", "note": "(stereo partly specified)", "values": [{"measurement": "MIC", "setting": "[1]", "result": 0.25, "unit": "µg/mL"}, {"measurement": "MIC", "setting": "[2]", "result": 0.25, "unit": "µg/mL"}, {"measurement": "MIC", "setting": "[3]", "result": "> 16", "unit": "µg/mL"}, {"measurement": "MIC", "setting": "[4]", "result": "> 16", "unit": "µg/mL"}, {"measurement": "MIC", "setting": "[5]", "result": 2, "unit": "µg/mL"}, {"measurement": "MIC", "setting": "[6]", "result": 1, "unit": "µg/mL"}, {"measurement": "MIC", "setting": "[7]", "result": 2, "unit": "µg/mL"}, {"measurement": "MIC", "setting": "[8]", "result": 1, "unit": "µg/mL"}, {"measurement": "MIC", "setting": "[9]", "result": 0.25, "unit": "µg/mL"}, {"measurement": "MIC", "setting": "[10]", "result": 2, "unit": "µg/mL"}]}
{"smiles": "CNC(=O)C[C@@H]1NC(=O)c2csc(n2)-c2ccc(-c3nc(COC(=O)NCCCCC(=O)O)cs3)nc2-c2csc(n2)-c2csc(n2)C(C(O)c2ccccc2)NC(=O)CNC(=O)c2nc(sc2COC)[C@H](C(C)C)NC(=O)c2nc1sc2C", "note": "(stereo partly specified)", "values": [{"measurement": "MIC", "setting": "[1]", "result": 0.125, "unit": "µg/mL"}, {"measurement": "MIC", "setting": "[2]", "result": 0.5, "unit": "µg/mL"}, {"measurement": "MIC", "setting": "[3]", "result": "> 16", "unit": "µg/mL"}, {"measurement": "MIC", "setting": "[4]", "result": 8, "unit": "µg/mL"}, {"measurement": "MIC", "setting": "[5]", "result": 0.5, "unit": "µg/mL"}, {"measurement": "MIC", "setting": "[6]", "result": 0.5, "unit": "µg/mL"}, {"measurement": "MIC", "setting": "[7]", "result": 2, "unit": "µg/mL"}, {"measurement": "MIC", "setting": "[8]", "result": 4, "unit": "µg/mL"}, {"measurement": "MIC", "setting": "[9]", "result": 0.25, "unit": "µg/mL"}, {"measurement": "MIC", "setting": "[10]", "result": 2, "unit": "µg/mL"}]}
{"smiles": "CNC(=O)C[C@@H]1NC(=O)c2csc(n2)-c2ccc(-c3nc(COC(=O)N[C@H](C)C(=O)O)cs3)nc2-c2csc(n2)-c2csc(n2)C(C(O)c2ccccc2)NC(=O)CNC(=O)c2nc(sc2COC)[C@H](C(C)C)NC(=O)c2nc1sc2C", "note": "(stereo partly specified)", "values": [{"measurement": "MIC", "setting": "[1]", "result": 0.25, "unit": "µg/mL"}, {"measurement": "MIC", "setting": "[2]", "result": 1, "unit": "µg/mL"}, {"measurement": "MIC", "setting": "[3]", "result": "> 16", "unit": "µg/mL"}, {"measurement": "MIC", "setting": "[4]", "result": 16, "unit": "µg/mL"}, {"measurement": "MIC", "setting": "[5]", "result": 2, "unit": "µg/mL"}, {"measurement": "MIC", "setting": "[6]", "result": 0.5, "unit": "µg/mL"}, {"measurement": "MIC", "setting": "[7]", "result": 2, "unit": "µg/mL"}, {"measurement": "MIC", "setting": "[8]", "result": 2, "unit": "µg/mL"}, {"measurement": "MIC", "setting": "[9]", "result": 0.5, "unit": "µg/mL"}, {"measurement": "MIC", "setting": "[10]", "result": 1, "unit": "µg/mL"}]}
{"smiles": "CNC(=O)C[C@@H]1NC(=O)c2csc(n2)-c2ccc(-c3nc(COC(=O)NCC(O)CC(=O)O)cs3)nc2-c2csc(n2)-c2csc(n2)C(C(O)c2ccccc2)NC(=O)CNC(=O)c2nc(sc2COC)[C@H](C(C)C)NC(=O)c2nc1sc2C", "note": "(stereo partly specified)", "values": [{"measurement": "MIC", "setting": "[1]", "result": 0.5, "unit": "µg/mL"}, {"measurement": "MIC", "setting": "[2]", "result": 1, "unit": "µg/mL"}, {"measurement": "MIC", "setting": "[3]", "result": "> 16", "unit": "µg/mL"}, {"measurement": "MIC", "setting": "[4]", "result": "> 16", "unit": "µg/mL"}, {"measurement": "MIC", "setting": "[5]", "result": 2, "unit": "µg/mL"}, {"measurement": "MIC", "setting": "[6]", "result": 1, "unit": "µg/mL"}, {"measurement": "MIC", "setting": "[7]", "result": 4, "unit": "µg/mL"}, {"measurement": "MIC", "setting": "[8]", "result": 8, "unit": "µg/mL"}, {"measurement": "MIC", "setting": "[9]", "result": 0.5, "unit": "µg/mL"}, {"measurement": "MIC", "setting": "[10]", "result": 2, "unit": "µg/mL"}]}
{"smiles": "CNC(=O)C[C@@H]1NC(=O)c2csc(n2)-c2ccc(-c3nc(C4=N[C@H](C(=O)N5CCC[C@H]5C(N)=O)CO4)cs3)nc2-c2csc(n2)-c2csc(n2)C(C(O)c2ccccc2)NC(=O)CNC(=O)c2nc(sc2COC)[C@H](C(C)C)NC(=O)c2nc1sc2C", "note": "(stereo partly specified)", "values": [{"measurement": "MIC", "setting": "[1]", "result": 0.015, "unit": "µg/mL"}, {"measurement": "IC50", "setting": "[11]", "result": 5, "unit": "nM"}, {"measurement": "MIC", "setting": "[3]", "result": "> 16", "unit": "µg/mL"}, {"measurement": "MIC", "setting": "[4]", "result": "> 16", "unit": "µg/mL"}, {"measurement": "MIC", "setting": "[5]", "result": 0.03, "unit": "µg/mL"}, {"measurement": "MIC", "setting": "[6]", "result": 0.03, "unit": "µg/mL"}, {"measurement": "MIC", "setting": "[7]", "result": 0.06, "unit": "µg/mL"}, {"measurement": "MIC", "setting": "[8]", "result": 0.125, "unit": "µg/mL"}, {"measurement": "MIC", "setting": "[9]", "result": 0.03, "unit": "µg/mL"}, {"measurement": "MIC", "setting": "[10]", "result": "> 16", "unit": "µg/mL"}, {"measurement": "MIC", "setting": "[12]", "result": 0.015, "unit": "µg/mL"}]}
